In ChEMBL document CHEMBL2157987, “Benzimidazole bearing oxadiazole and triazolo-thiadiazoles nucleus: design and synthesis as anticancer agents” (2012):

Assays:
UO-31 = assay: Cytotoxicity against human UO31 cells assessed as cell growth at 10 uM after 48 hrs by SRB assay; type: functional; conditions: UO-31, 48 h, read-out: Activity
Procedure, shortened: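 This was a single-concentration screen on UO-31 in RPMI 1640 with 5% FBS. Compound went on 24 h after plating, with 48 h exposure at 37 °C. End point was sulforhodamine B protein staining read at 515 nm. Results are percent growth of treated cells relative to untreated controls and time-zero plates.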

K562 = assay: Cytotoxicity against human K562 cells assessed as cell growth at 10 uM after 48 hrs by SRB assay; type: functional; conditions: K562, 48 h, read-out: Activity
Procedure, shortened: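 NCI single-dose screen at 10 µM. Cells were incubated 48 h and the end point was read by sulforhodamine B protein staining. Results are given as percent growth of treated cells relative to untreated controls. Growth of 32% or less was counted as active.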

| SMILES | growth at 10 µM (UO-31) | growth at 10 µM (K562) |
| --- | --- | --- |
| O=C(CCc1nnc(-c2cc(O)c(O)c(O)c2)o1)c1nc2ccccc2[nH]1 | 62.2% |  |
| O=C(CCc1nnc(/C=C/c2ccccc2)o1)c1nc2ccccc2[nH]1 |  | 24.6% |
| O=C(CCc1nnc2sc(-c3cc(O)c(O)c(O)c3)nn12)c1nc2ccccc2[nH]1 |  | 8.3% |
| Nc1cc(Br)c(-c2nn3c(CCC(=O)c4nc5ccccc5[nH]4)nnc3s2)c(Br)c1 |  | 7.05% |
| O=C(CCc1nnc2sc(/C=C/c3ccccc3)nn12)c1nc2ccccc2[nH]1 |  | 2.17% |
